This note sets out measurements from ChEMBL document CHEMBL4130542, “Daedophamide, a Cytotoxic Cyclodepsipeptide from a Daedalopelta sp. Sponge Collected in Indonesia” (2017).

For orientation: GI50 means the concentration that inhibits growth by half. Low readings indicate greater sensitivity of the cells, high ones lower sensitivity of the cells. In general, TGI refers to the concentration at which net growth stops.

Where only a bound is given, the exact number is not on record here.

Holding throughout (type): functional
One assay concerns HT-29. In words: Cytotoxicity against human HT-29 cells after 48 hrs by sulforhodamine B assay. To be noted: HT-29, 48 h; for CC50: read-out: LC50 (the source's name). The method in brief:
(§1)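 Human carcinoma lines (A-549 lung, MDA-MB-231 breast adenocarcinoma, HT-29 colorectal, PSN-1 pancreas). Cell survival estimated with the NCI algorithm. Three dose-response parameters derived: GI50 (50% growth inhibition vs control cells), TGI (total growth inhibition vs control) and LC50 (50% cell death vs control). GI50 calculated by a literature procedure.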

For a further assay, the system named is A549. In words: Cytotoxicity against human A549 cells after 48 hrs by sulforhodamine B assay. As to conditions: A549, 48 h; for CC50: read-out: LC50 (the source's name). The method in brief:
as §1
In general terms: The SRB assay estimates cell density from bound dye.

For another assay, the system named is PSN1. In words: Cytotoxicity against human PSN1 cells after 48 hrs by sulforhodamine B assay. To be noted: PSN1, 48 h; for CC50: read-out: LC50 (the source's name). In short, it runs like this:
as §1

For a further assay, the system named is MDA-MB-231. Description: Cytotoxicity against human MDA-MB-231 cells after 48 hrs by sulforhodamine B assay. To be noted: MDA-MB-231, 48 h; for CC50: read-out: LC50 (the source's name). In short, it runs like this:
as §1

Consider `CO[C@H](C)[C@@H]1NC(=O)[C@H](CCC(N)=O)N(C)C(=O)[C@H](CC(C)C)NC(=O)[C@@H](CCCNC(=N)N)NC(=O)[C@@H](CO)NC(=O)[C@H](NC(=O)[C@@H](NC(=O)[C@H](O)[C@H](O)[C@H](CCCNC(=N)N)NC(=O)[C@@H](C)NC(=O)[C@H](C)[C@H](O)[C@H](C)C[C@H](C)CC(C)C)[C@@H](C)[C@@H](C)C(N)=O)[C@@H](C)OC(=O)[C@@H]2CCCCN2C(=O)[C@@H](CC(=O)O)NC1=O`, for which the GI50 was 600 nM in the assay on HT-29, 400 nM in the assay on A549, 200 nM in the assay on PSN1 and 300 nM in the assay with MDA-MB-231. For the same compound, the TGI in the assay with HT-29 amounted to 800 nM; in the assay with A549 it was 500 nM; in the assay on PSN1, 300 nM; in the assay on MDA-MB-231, 600 nM. For the same compound, the CC50 was found to be 1300 nM in the assay with HT-29, 700 nM with A549, 600 nM in the assay on PSN1 and 900 nM in the assay on MDA-MB-231.
For `COc1cccc2c1C(=O)c1c(O)c3c(c(O)c1C2=O)C[C@@](O)(C(=O)CO)C[C@@H]3O[C@H]1C[C@H](N)[C@H](O)[C@H](C)O1` [DOXORUBICIN], the GI50 was 300 nM in the assay on HT-29, 200 nM with A549, 200 nM with PSN1 and 200 nM in the assay with MDA-MB-231. Also, the concentration for total growth inhibition (TGI) in the assay with HT-29 was 900 nM; in the assay on A549, 900 nM; in the assay on PSN1, 500 nM; with MDA-MB-231, 500 nM. Besides, the CC50 in the assay on HT-29 is greater than 17200 nM; in the assay on A549, greater than 17200 nM; in the assay with PSN1, 3100 nM; with MDA-MB-231, 2400 nM.
